Sampled rows, rich in hits. Any-hit rate of the full collection: about 2%.
CSN inh: inhibitors of CSN-mediated cullin deneddylation, primary screen, biochemical, fluorescence polarization, uHTS; COP9 signalosome complex subunit 5 (Homo sapiens), Q92905; Purified CSN, SCF-Nedd8-OG deneddylation; inhibition, % at 12.5 µM; 360,000 compounds, 0.38% hits;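 active = pattern-corrected inhibition above about 35%, with an unprinted fluorescence ratio check between 0.5 and 1.5, limit read from the data, passing the limit was not always enough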;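 also: 0% = enzyme with substrate and 100% = substrate without enzyme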
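test system = HEK293T-derived human Csn5 enzyme | amount = 0.24 nM Csn5 enzyme, final concentration | medium = Tris/NaCl/DTT buffer, pH 7.5 | schedule = 90 min reaction at room temperature | signal = FP | evaluation = inhibition of Csn5 cleavage, % | compound dosing = single dose of 12.5 µM compound with 0.25% DMSO | probe or stimulus = 10 nM SCFSkp2-Nedd8OG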
TPT1 inh: Candida albicans TPT1 enzyme inhibitors, primary screen, biochemical, fluorescence polarization; 300,000 compounds, 0.81% hits; inhibition, % at 5 µM; recombinant caTPT1, FP RNA substrate dephosphorylation; tRNA 2'-phosphotransferase TPT1 (Candida albicans SC5314);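 active = inhibition above the mean of all tested compounds plus 3 SD, set per screening campaign, cut at about 24% in these data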;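 also: plate controls were DMSO alone for no effect and ferristatin control at 100 nM for full effect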
HNF4A DNA FP: change in binding of human HNF4A to DNA, primary screen, biochemical, fluorescence polarization, FITC-DNA | activity change, % at 10 µM | Hepatocyte nuclear factor 4-alpha (Homo sapiens), P41235 | 1 h | 360,000 compounds, 0.3% hits; in the data active = activity change above about 30%, passing the limit was not always enough
Target sequence (P41235 whole entry, looked up): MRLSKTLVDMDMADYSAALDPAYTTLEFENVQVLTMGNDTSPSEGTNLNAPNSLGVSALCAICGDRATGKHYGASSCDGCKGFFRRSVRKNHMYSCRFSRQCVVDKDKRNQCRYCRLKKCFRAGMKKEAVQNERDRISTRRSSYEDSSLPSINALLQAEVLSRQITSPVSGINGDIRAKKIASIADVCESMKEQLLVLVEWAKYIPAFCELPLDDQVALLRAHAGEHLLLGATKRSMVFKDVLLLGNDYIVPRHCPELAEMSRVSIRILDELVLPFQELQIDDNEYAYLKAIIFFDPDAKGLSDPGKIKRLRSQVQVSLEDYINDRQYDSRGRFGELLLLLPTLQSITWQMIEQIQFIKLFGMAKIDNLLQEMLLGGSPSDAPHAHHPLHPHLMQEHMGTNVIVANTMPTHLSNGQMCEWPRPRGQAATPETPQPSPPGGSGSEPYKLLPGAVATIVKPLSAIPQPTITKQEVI
Rpn11 inh: Rpn11 (PSMD14) deubiquitinase inhibitors, primary screen, biochemical, fluorescence polarization, uHTS | inhibition, % at 20 µM | 26S proteasome non-ATPase regulatory subunit 14 (Homo sapiens), O00487 | 360,000 compounds, 0.59% hits | human 26S proteasome, Ub4-pepOG fluorescence polarization; 20S core pre-blocked with epoxomicin;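 active = inhibition at 20 µM, scaled to each plate's controls, above about 33%, limit read from the data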
ATG4B inhibitor: ATG4B protease inhibitors, primary screen, biochemical, fluorescence, uHTS. 340,000 compounds, 0.51% hits. inhibition, % at 8.33 µM. ATG4B cleavage of LC3-PLA2, NBD-HPC fluorescence, 1 h
SENP1 inh: human SENP1 catalytic domain inhibitors, primary screen, biochemical, FRET, uHTS; recombinant SENP1 catalytic domain, CyPet-SUMO1-YPet FRET cleavage; inhibition, % at 10 µM; 360,000 compounds, 0.21% hits; AID 624204, 2012;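 active = inhibition at least 30% at 10 µM, raw YFP signal under a set limit, fluorescence ratio 0.5 to 1.5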;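 also: 0% = enzyme with DMSO and 100% = no enzyme wells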
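Assay system: hSENP1 catalytic domain, recombinant. Amount: SENP1 enzyme, 20 pM final. Schedule: 50 min reaction, RT, dark. Technique: FRET, CFP and YFP emission. Control set: no-enzyme wells low, DMSO-plus-enzyme wells high control.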
caTPT1 confirm: Candida albicans TPT1 inhibitors, confirmation, biochemical, fluorescence polarization, triplicate; shares compounds with TPT1 inh; recombinant caTPT1, RNase T1 coupled; inhibition, % at 5 µM; 2,400 compounds, 74% hits; AID 2149, 2009;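 active = inhibition above the primary screen limit, the mean inhibition of all tested compounds plus 3 SD, cut at about 25% in these data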
RNase T1 inh: RNase T1 inhibitors, counter-screen for TPT1 inhibitor project, biochemical, fluorescence polarization; shares compounds with TPT1 inh; RNase T1 cleavage, 1536-well; inhibition, % at 5 µM; 2,400 compounds, 83% hits; AID 2153, 2009;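 active = inhibition above the solvent-only control well mean plus 3 SD, limit set per screening run, cut at about 23% in these data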;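 also: plate controls were DMSO wells with enzyme for no effect and wells without RNase T1 for full effect; inhibitors block cleavage so intact labeled substrate keeps polarization high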
Target sequence (P00651 whole entry, looked up): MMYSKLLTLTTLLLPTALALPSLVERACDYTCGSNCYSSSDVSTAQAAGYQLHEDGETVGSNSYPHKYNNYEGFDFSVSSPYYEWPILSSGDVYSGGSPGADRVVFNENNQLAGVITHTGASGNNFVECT
Rpn11 inh conf: Rpn11 (PSMD14) deubiquitinase inhibitors, confirmation, biochemical, fluorescence polarization, single concentration; shares compounds with Rpn11 inh; purified human 26S proteasome, Ub4-pepOG fluorescence polarization; proteasome pretreated with epoxomicin; inhibition, % at 20 µM; 1,900 compounds, 29% hits; AID 602318, 2012
MMP-2 counter: MMP-2 enzyme inhibition, confirmation, counter-screen for RPN11 inhibitor project, biochemical, fluorescence, single concentration | inhibition, % at 20 µM | AID 602330, 2012 | shares compounds with Rpn11 inh | 1,900 compounds, 4% hits | recombinant MMP-2, FRET peptide cleavage fluorescence;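 also: human MMP-2 activated beforehand with APMA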
Thrombin FP: bovine thrombin protease inhibition, confirmation, counter-screen for Rpn11 inhibitor project, biochemical, fluorescence polarization, single concentration. 1,900 compounds, 13% hits. shares compounds with Rpn11 inh. AID 602333, 2012. bovine thrombin cleavage of Ub4-pepOG. inhibition, % at 20 µM;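 active = mean inhibition at least 40% at 20 µM, or signal 3 deviations below plate average, so some actives read negative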;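 also: plate controls were thrombin with DMSO for no effect and buffer wells lacking thrombin for full effect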
An asterisk follows results filed as active; nt = not tested or not shown; + = active, no number. Rule as the data show it, unless noted: active = inhibition above about 40%; inactive = the rest.

SMILES	CSN inh	TPT1 inh	HNF4A DNA FP	Rpn11 inh	ATG4B inhibitor	SENP1 inh	caTPT1 confirm	RNase T1 inh	Rpn11 inh conf	MMP-2 counter	Thrombin FP
COCCCn1c(=O)/c(=C\c2ccccc2OC(C)C)s/c1=C(/C#N)C(=O)Nc1ccc(C(=O)O)cc1	44	39*	26	99*	-20	-72	19	58*	-85	-38	+
CC(C)CC[n+]1ccn(-c2nc3ccccc3nc2[N-]S(=O)(=O)c2ccccc2)c1	-3	1	0	6	-8	-126	nt	nt	nt	nt	nt
Cc1cc(C(=O)c2cccs2)c(N)s1	24	35*	19	53*	-15	8	40*	49*	50*	-26	39
Cc1ccc(NS(=O)(=O)c2cc([N+](=O)[O-])ccc2N/N=C/c2sc(N3CCOCC3)nc2-c2ccccc2)c(C)c1	14	56*	21	44*	-2	12	55*	73*	39	-5	9
O=C(N/N=C/c1ccccc1C(F)(F)F)c1ccc2nc[nH]c2c1	1	1	0	5	-1	1	nt	nt	nt	nt	nt
CCn1c(C)cc(/C=C2/SC(=S)N(CC(=O)O)C2=O)c1C	28	83*	44*	52*	0	-38	94*	102*	97*	-17	63*
CCN(CC)c1ccc2cc(C(N)=O)c(=O)oc2c1	12	40*	35	40*	5	-27	36*	45*	11	-43	5
Cc1cc(/C=C2\SC(=S)NC2=O)cc(C)c1O	33	35*	34*	124*	12	67	10	17	26	8	19
Cc1cnc(CNC(=O)c2csc(COCCO)n2)cn1	-2	nt	-5	-1	nt	0	nt	nt	nt	nt	nt
CC(C)N(Cc1nnc(-c2ccccc2Cl)o1)C(=O)COc1cccc(Cl)c1	2	nt	-3	1	nt	1	nt	nt	nt	nt	nt
CCN(CC)c1ccc(/C=N/NC(=O)c2ccco2)c(O)c1	6	27*	14	47*	-7	-33	48*	59*	16	-26	8
Nc1nc(NC(=O)CCC(=O)O)nn1-c1ccccc1	6	-1	2	2	5	3	nt	nt	nt	nt	nt
CC(C)(C)c1ccc(C(O)c2ncc(-c3cccc(F)c3)[nH]2)cc1 (stereo not given)	2	nt	3	2	nt	0	nt	nt	nt	nt	nt
COc1ccc(OC)c(Nc2nc(-c3cccs3)cs2)c1	12	2	2	29	-5	1	nt	nt	nt	nt	nt
COc1ccc(/C=C2\Oc3cc(OCC(=O)N4CCC[C@H]4C(=O)O)ccc3C2=O)c(OC)c1	14	35*	24	59*	-37	-21	81*	91*	142*	-1	87*
CC(C)C(=O)N1CCCCCCN1C(=O)C(C)C	2	nt	-5	5	nt	-1	nt	nt	nt	nt	nt
COc1ccc(C(=O)c2c(N)sc3c2CCN(C(=O)OC(C)(C)C)C3)cc1	9	30*	12	45*	3	-6	13	22*	20	17	30
CCOC(=O)c1c(NS(=O)(=O)Cc2ccccc2)sc2c1CCCC2	-1	-3	2	8	28	3	nt	nt	nt	nt	nt
Cc1c(C(=O)N/N=C/c2ccc(O)c(Br)c2)sc(N)c1C#N	14	27*	23	58*	8	-35	17	24*	54*	20	41*
CCOc1cc(/C=C2\SC(=O)N(c3ccc(O)cc3)C2=O)ccc1O	27	70*	8	68*	1	-34	74*	77*	15	1	6
COc1ccc(CCn2c(=N)c(C(=O)NC3CCCC3)cc3c(=O)n4ccccc4nc32)cc1OC	13	28*	24	42*	-2	-31	45*	57*	34	-27	24
CN(Cc1cn(Cc2ccccc2)nn1)C1CN(Cc2cn(Cc3ccccc3)nn2)S(=O)(=O)C1 (stereo not given)	-4	nt	1	nt	nt	2	nt	nt	nt	nt	nt
O=C1Nc2ccccc2N(O)N1c1ccc(Cl)cc1	-1	0	-6	2	-3	1	nt	nt	nt	nt	nt
Cc1ccc(NC(=O)CO/N=C/c2ccc(N(C)C)cc2)cc1	50*	93*	72*	77*	7	21	106*	113*	108*	-44	96*
COc1ccc2nc(N3CCCCC3)c(C#N)cc2c1	1	-35	-7	-20	0	-25	nt	nt	nt	nt	nt
C[C@@H](c1ccccc1)N1C[C@@H](COCc2ccccc2)Oc2cc(N3CCC[C@H]3CO)ccc2S1(=O)=O	-2	nt	6	nt	nt	-7	nt	nt	nt	nt	nt
CC(C)(C)S(=O)(=O)N1Cc2ccc(CO)cc2[C@H]1CCO	-1	nt	1	-11	-1	-2	nt	nt	nt	nt	nt
COc1cc([N+](=O)[O-])cc(/C=N/NC(=O)c2cncc(Br)c2)c1O	12	42*	10	60*	4	-35	43*	59*	49*	16	29

Compound activity as filed in PubChem.
